Active and inactive are the calls of the source. No cut-off for these calls is given here.
What was measured:
[1] = AUC (0 to 24 hrs) in rat at 5 mg/kg, po; format: ADME, organism-based; set-up: time < 24 hr, dose 5 mg/kg, route oral; details: plasma
Mus musculus [2] = experiment: Toxicity in ICR mouse assessed as CNS excitation at 1000 mg/kg, po administered as single dose; format: organism-based; set-up: dose 1000 mg/kg, route oral; details: in vivo
Mus musculus [3] = experiment: Toxicity in ICR mouse assessed as vacuolar degeneration in kidney at 300 mg/kg, po QD for 14 days; format: organism-based; set-up: dose 300 mg/kg, route oral; details: in vivo, 336 h
[4] = Half life in rat at 5 mg/kg, po; format: ADME, organism-based; set-up: dose 5 mg/kg, route oral; details: in vivo
CYP2D6 [5] = molecular target: T1, CYP2D6 (Homo sapiens, UniProt P10635); experiment: Inhibition of CYP2D6 at 1 uM; format: ADME
T1 sequence (P10635 whole entry): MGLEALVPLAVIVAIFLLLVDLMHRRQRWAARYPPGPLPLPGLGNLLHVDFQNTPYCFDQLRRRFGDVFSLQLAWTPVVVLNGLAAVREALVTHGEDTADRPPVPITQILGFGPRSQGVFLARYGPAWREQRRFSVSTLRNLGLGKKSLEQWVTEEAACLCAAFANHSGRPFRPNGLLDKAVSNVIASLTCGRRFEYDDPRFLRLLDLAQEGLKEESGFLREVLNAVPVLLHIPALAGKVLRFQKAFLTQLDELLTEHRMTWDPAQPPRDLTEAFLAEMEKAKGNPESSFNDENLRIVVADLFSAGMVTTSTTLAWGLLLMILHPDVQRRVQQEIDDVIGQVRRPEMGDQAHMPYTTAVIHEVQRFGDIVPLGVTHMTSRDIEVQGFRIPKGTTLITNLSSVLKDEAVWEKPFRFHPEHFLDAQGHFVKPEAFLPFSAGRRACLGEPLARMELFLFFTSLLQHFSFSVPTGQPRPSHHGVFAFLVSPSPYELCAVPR

[6] = Cmax in rat at 5 mg/kg, po; format: ADME, organism-based; set-up: dose 5 mg/kg, route oral; details: in vivo
Mus musculus [7] = species on record: Mus musculus; experiment: Antiinflammatory activity in Freund's adjuvant-induced C57BL/6 mouse assessed as decrease in inflammatory cell infiltrates in brain; format: functional, organism-based
In short: (§1)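 C57BL/6 mice were immunized s.c. with a MOG33-55 peptide emulsion and given pertussis vaccine (350 ng i.v.) right away and again 48 h later. From day 0, compound in 3% aqueous Tween 80 (4 mg/mL) or water was dosed orally b.i.d. Tissue cellular infiltrate was scored 0–5, from few small perivascular/meningeal infiltrates up to very large extensive infiltrate.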

[8] = Cmax in rat at 100 mg/kg, po; format: ADME, organism-based; set-up: dose 100 mg/kg, route oral; details: in vivo
[9] = Tmax in rat at 100 mg/kg, po; format: ADME, organism-based; set-up: dose 100 mg/kg, route oral; details: in vivo
In short: (§2)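 Rats, not fasted, received a single intravenous or oral dose.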

[10] = Aqueous solubility of the compound at pH 1.2; format: physicochemical
Mus musculus [11] = experiment: Toxicity in ICR mouse assessed as increase in AST level at 300 mg/kg, po QD for 14 days; format: organism-based; set-up: dose 300 mg/kg, route oral; details: in vivo, 336 h
In short: (§3)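 Repeated-dose study in 6-week-old male ICR mice. Vehicle or 30, 100 or 300 mg/kg was given orally once daily for 14 days. Survival, behavior, body weight and liver enzymes (AST, ALT) were monitored.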

CYP3A4 [12] = molecular target: T2, CYP3A4 (Homo sapiens, UniProt P08684); experiment: Inhibition of CYP3A4 at 1 uM; format: ADME
T2 sequence (P08684 whole entry): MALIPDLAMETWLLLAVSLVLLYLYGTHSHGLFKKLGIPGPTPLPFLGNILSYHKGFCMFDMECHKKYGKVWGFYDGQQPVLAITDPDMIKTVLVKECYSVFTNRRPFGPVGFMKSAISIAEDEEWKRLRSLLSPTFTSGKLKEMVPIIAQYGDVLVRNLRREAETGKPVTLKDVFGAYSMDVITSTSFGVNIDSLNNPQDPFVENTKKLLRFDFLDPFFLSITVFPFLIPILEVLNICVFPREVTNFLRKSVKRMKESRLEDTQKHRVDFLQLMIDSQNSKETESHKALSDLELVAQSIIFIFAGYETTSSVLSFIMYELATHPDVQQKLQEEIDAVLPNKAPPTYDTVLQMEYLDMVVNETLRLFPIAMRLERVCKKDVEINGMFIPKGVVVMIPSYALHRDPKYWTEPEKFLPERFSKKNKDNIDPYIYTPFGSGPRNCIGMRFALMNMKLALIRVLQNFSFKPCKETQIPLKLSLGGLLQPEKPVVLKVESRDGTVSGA

CYP1A2 [13] = molecular target: T3, CYP1A2 (Homo sapiens, UniProt P05177); experiment: Inhibition of CYP1A2 at 1 uM; format: ADME
T3 sequence (P05177 whole entry): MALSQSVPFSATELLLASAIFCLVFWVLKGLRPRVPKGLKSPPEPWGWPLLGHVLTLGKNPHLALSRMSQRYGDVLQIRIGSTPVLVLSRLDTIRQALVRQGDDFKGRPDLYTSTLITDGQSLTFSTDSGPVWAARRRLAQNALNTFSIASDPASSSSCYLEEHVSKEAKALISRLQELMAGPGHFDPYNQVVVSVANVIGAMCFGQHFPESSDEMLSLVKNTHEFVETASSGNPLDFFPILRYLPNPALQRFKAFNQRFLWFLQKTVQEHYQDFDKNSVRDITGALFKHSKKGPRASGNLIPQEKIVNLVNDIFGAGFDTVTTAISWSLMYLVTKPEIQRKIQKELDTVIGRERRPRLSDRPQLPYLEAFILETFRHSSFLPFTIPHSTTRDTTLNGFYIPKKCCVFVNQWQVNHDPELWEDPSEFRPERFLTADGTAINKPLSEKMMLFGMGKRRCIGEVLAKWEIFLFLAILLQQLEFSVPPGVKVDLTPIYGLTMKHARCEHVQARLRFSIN

Mus musculus [14] = experiment: Toxicity in ICR mouse assessed as vacuolar degeneration in liver at 300 mg/kg, po QD for 14 days; format: organism-based; set-up: dose 300 mg/kg, route oral; details: in vivo, 336 h
CYP1A2 [15] = molecular target: T3, CYP1A2; experiment: Inhibition of CYP1A2 at 100 uM; format: ADME
Mus musculus [16] = experiment: Antiinflammatory activity in complete Freund's adjuvant-induced C57BL/6 mouse assessed as delay in autoimmune encephalomyelitis disease progression at 30 mg/kg, po BID; format: functional
In short: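 MOG33-55 peptide emulsion given subcutaneously to C57BL/6 mice, with intravenous pertussis vaccine (350 ng) right after and again 48 h later. Compound dissolved at 4 mg/mL in 3% aqueous Tween 80 (stored at 4 C), or water as vehicle, given orally b.i.d. from the day of immunization (day 0). Mice monitored daily for disease onset and clinical score (0–5 scale).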

Rattus norvegicus [17] = experiment: Drug uptake in collagen-induced Lewis rat bone marrow at 2 to 30 mg/kg, po measured 5 hrs post last dose; format: functional, organism-based
In short: (§4)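 In the rat collagen-induced arthritis study (oral b.i.d. dosing for 28 days), compound concentration was measured in plasma, tarsal homogenates and thigh-bone marrow. Samples were taken 5 h after the last dose on day 28.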

Mus musculus [18] = experiment: Toxicity in ICR mouse assessed as increase in ALT level at 300 mg/kg, po QD for 14 days; format: organism-based; set-up: dose 300 mg/kg, route oral; details: in vivo, 336 h; in short: as §3
Rattus norvegicus [19] = experiment: Oral bioavailability in rat at 5 mg/kg, po; format: ADME, organism-based; details: in vivo; in short: as §2
Rattus norvegicus [20] = experiment: Antiinflammatory activity in collagen-induced arthritis Lewis rat model assessed as inhibition of paw edema at 2 to 30 mg/kg, po BID for 28 days measured on […] by Plethysmometer; format: functional, organism-based
In short: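 Female Lewis SPF rats, 6 weeks old (n = 8/group), were immunized at the tail base with 900 μg bovine type II collagen in Freund's complete adjuvant (4 mg/mL M. tuberculosis) on day 0. A 450 μg boost followed on day 7. Compound in 5% aqueous gum arabic was gavaged b.i.d. for 28 days from day 0, against vehicle; methotrexate 3×/week served as positive control. Hind-limb volume was read by plethysmometer on days 0, 12, 14, 21 and 28, as % increase over day 0.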

[21] = Half life in rat at 5 mg/kg, iv; format: ADME, organism-based; set-up: dose 5 mg/kg, route intravenous; details: in vivo
Mus musculus [22] = species on record: Mus musculus; experiment: Antiinflammatory activity in Freund's adjuvant-induced C57BL/6 mouse assessed as decrease in inflammatory cell infiltrates in cerebellum; format: functional, organism-based; in short: as §1
Rattus norvegicus [23] = experiment: Drug uptake in collagen-induced Lewis rat tarasal joints at 2 to 30 mg/kg, po measured 5 hrs after last dosing; format: functional, organism-based; in short: as §4
CYP2C9 [24] = molecular target: T4, CYP2C9 (Homo sapiens, UniProt P11712); experiment: Inhibition of CYP2C9 at 1 uM; format: ADME
T4 sequence (P11712 whole entry): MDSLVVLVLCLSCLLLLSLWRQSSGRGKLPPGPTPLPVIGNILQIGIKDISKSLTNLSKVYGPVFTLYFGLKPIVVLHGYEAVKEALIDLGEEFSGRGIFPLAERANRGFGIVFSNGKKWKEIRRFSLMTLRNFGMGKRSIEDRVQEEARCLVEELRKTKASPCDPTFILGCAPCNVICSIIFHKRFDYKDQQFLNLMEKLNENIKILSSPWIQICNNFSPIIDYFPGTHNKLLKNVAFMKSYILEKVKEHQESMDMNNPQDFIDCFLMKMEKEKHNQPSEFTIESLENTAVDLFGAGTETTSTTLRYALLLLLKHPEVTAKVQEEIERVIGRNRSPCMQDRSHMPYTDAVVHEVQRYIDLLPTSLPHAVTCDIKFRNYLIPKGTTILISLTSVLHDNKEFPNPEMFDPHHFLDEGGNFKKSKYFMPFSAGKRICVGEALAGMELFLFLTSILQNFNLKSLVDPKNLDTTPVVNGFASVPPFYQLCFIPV

CYP2C19 [25] = molecular target: T5, CYP2C19 (Homo sapiens, UniProt P33261); experiment: Inhibition of CYP2C19 at 1 uM; format: ADME
T5 sequence (P33261 whole entry): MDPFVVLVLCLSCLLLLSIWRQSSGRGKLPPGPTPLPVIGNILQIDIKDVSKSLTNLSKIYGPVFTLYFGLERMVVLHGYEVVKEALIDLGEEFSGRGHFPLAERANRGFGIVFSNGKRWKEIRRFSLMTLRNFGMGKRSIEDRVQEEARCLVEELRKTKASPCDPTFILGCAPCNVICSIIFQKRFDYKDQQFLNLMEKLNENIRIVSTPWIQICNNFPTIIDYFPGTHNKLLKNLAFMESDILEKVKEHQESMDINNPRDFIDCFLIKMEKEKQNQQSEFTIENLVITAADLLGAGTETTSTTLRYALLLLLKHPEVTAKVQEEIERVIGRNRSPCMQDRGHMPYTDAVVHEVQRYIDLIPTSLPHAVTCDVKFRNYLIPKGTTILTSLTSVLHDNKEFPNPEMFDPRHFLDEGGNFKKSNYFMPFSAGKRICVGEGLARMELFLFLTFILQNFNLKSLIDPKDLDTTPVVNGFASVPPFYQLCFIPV

[26] = AUC (0 to 24 hrs) in rat at 30 mg/kg, po; format: ADME, organism-based; set-up: time < 24 hr, dose 30 mg/kg, route oral; details: plasma
CYP2D6 [27] = molecular target: T1, CYP2D6; experiment: Inhibition of CYP2D6 at 100 uM; format: ADME
[28] = AUC (0 to 24 hrs) in rat at 5 mg/kg, iv; format: ADME, organism-based; set-up: time < 24 hr, dose 5 mg/kg, route intravenous; details: plasma
[29] = Aqueous solubility of the compound at pH 7.4; format: physicochemical
CYP3A4 [30] = molecular target: T2, CYP3A4; experiment: Inhibition of CYP3A4 at 100 uM; format: ADME
Mus musculus [31] = experiment: Toxicity in ICR mouse at 100 mg/kg, po administered as single dose; format: organism-based; set-up: dose 100 mg/kg, route oral; details: in vivo
[32] = Volume of distribution at steady state in rat at 5 mg/kg, iv; format: ADME, organism-based; set-up: dose 5 mg/kg, route intravenous; details: in vivo, read-out: Vdss; in short: as §2
Mus musculus [33] = experiment: Immunosuppressive activity in delayed-type hypersensitivity po dosed […] ICR mouse assessed as inhibition of sheep RBC-induced foot-pad swelling administered 1 hr prior and 2 hr after SRBC challenge measured on day 5 by Plethysmometer; format: functional, organism-based
Rattus norvegicus [34] = experiment: Antiinflammatory activity in complete Freund's adjuvant-induced Lewis rat arthritis model assessed as inhibition of paw edema at 30 mg/kg, po BID; format: functional, organism-based; set-up: dose 30 mg/kg
In short: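 Female Lewis SPF rats, 6 weeks old (n = 8/group), received an intradermal right hind footpad injection of 100 μL PBS-emulsified Freund's complete adjuvant (10 mg/mL M. butyricum). From day 10, compound in 5% gum arabic or vehicle was gavaged b.i.d. for a further 18 days; methotrexate 3×/week was the positive control. Left hind-limb volume was read by plethysmometer on days 0, 8, 15, 21 and 28, as % increase over day 0.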

Mus musculus [35] = species on record: Mus musculus; experiment: Antiinflammatory activity in Freund's adjuvant-induced C57BL/6 mouse assessed as decrease in inflammatory cell infiltrates in spinal cord; format: functional, organism-based; in short: as §1
Rattus norvegicus [36] = experiment: Inhibition of bone resorption in joints of collagen-induced arthritis Lewis rat model at 30 mg/kg, po BID for 28 days; format: functional, organism-based; set-up: dose 30 mg/kg
In short: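 Female Lewis SPF rats, 6 weeks old (n = 8/group). CIA was induced on day 0 by intradermal injection at the tail base of 900 μg bovine type II collagen in Freund's complete adjuvant, with a 450 μg boost on day 7. Compound in 5% gum arabic was given by gavage b.i.d. for 28 days from day 0. Hind-paw radiographs were taken on day 29 and scored blind from 0 to 4, averaging both legs. Two-tailed t test.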

[37] = Clearance in rat at 5 mg/kg, iv; format: ADME, organism-based; set-up: dose 5 mg/kg, route intravenous; details: in vivo
[38] = Tmax in rat at 30 mg/kg, po; format: ADME, organism-based; set-up: dose 30 mg/kg, route oral; details: in vivo; in short: as §2
[39] = Tmax in rat at 5 mg/kg, po; format: ADME, organism-based; set-up: dose 5 mg/kg, route oral; details: in vivo; in short: as §2
Mus musculus [40] = experiment: Toxicity in ICR mouse at 30 mg/kg, po QD for 14 days; format: organism-based; set-up: dose 30 mg/kg, route oral; details: in vivo, 336 h; in short: as §3
CYP2C19 [41] = molecular target: T5, CYP2C19; experiment: Inhibition of CYP2C19 at 100 uM; format: ADME
[42] = AUC (0 to 24 hrs) in rat at 100 mg/kg, po; format: ADME, organism-based; set-up: time < 24 hr, dose 100 mg/kg, route oral; details: plasma
Mus musculus [43] = experiment: Toxicity in ICR mouse assessed as occurrence of hypoactivity at 500 mg/kg, po administered as single dose; format: organism-based; set-up: dose 500 mg/kg, route oral; details: in vivo
Mus musculus [44] = experiment: Toxicity in ICR mouse assessed as increase in feeding behavior at 1000 mg/kg, po administered as single dose; format: organism-based; set-up: dose 1000 mg/kg, route oral; details: in vivo
CYP2C9 [45] = molecular target: T4, CYP2C9; experiment: Inhibition of CYP2C9 at 100 uM; format: ADME
[46] = Cmax in rat at 30 mg/kg, po; format: ADME, organism-based; set-up: dose 30 mg/kg, route oral; details: in vivo
Mus musculus [47] = experiment: Toxicity in ICR mouse at 100 mg/kg, po QD for 14 days; format: organism-based; set-up: dose 100 mg/kg, route oral; details: in vivo, 336 h; in short: as §3

## Cc1nn(C)c2nc(N(C)CCN(C)C)c(C(=O)NC(=O)Nc3cccc(OC(C)C)c3)cc12.Cl
[1]
  AUC(0-t) at 24 h: 1.62 µg·h/mL
Mus musculus [2]
  Activity: Toxic
Mus musculus [3]
  Activity: Toxic
[4]
  half-life: > 24 h
CYP2D6 [5]
  inhibition at 1 µM: -5%
[6]
  Cmax: 0.129 µg/mL
Mus musculus [7]
  Activity: Active
[8]
  Cmax: 0.927 µg/mL
[9]
  Tmax: 3 h
[10]
  solubility: 0.0313 mg/mL
Mus musculus [11]
  Activity: Toxic
CYP3A4 [12]
  inhibition at 1 µM: 4%
CYP1A2 [13]
  inhibition at 1 µM: -12%
Mus musculus [14]
  Activity: Toxic
CYP1A2 [15]
  inhibition at 100 µM: -2%
Mus musculus [16]
  Activity: 32.7 days
Rattus norvegicus [17]
  Drug uptake: Active
Mus musculus [18]
  Activity: Toxic
Rattus norvegicus [19]
  F: 60%
Rattus norvegicus [20]
  Activity: Dose-dependent effect
[21]
  half-life: 10 h
Mus musculus [22]
  Activity: Active
Rattus norvegicus [23]
  Drug uptake: Active
CYP2C9 [24]
  inhibition at 1 µM: 11%
CYP2C19 [25]
  inhibition at 1 µM: -8%
[26]
  AUC(0-t) at 24 h: 5.57 µg·h/mL
CYP2D6 [27]
  inhibition at 100 µM: 73%
[28]
  AUC(0-t) at 24 h: 2.69 µg·h/mL
[29]
  solubility: 0.0078 mg/mL
CYP3A4 [30]
  inhibition at 100 µM: 49%
Mus musculus [31]
  Activity: Non-toxic
[32]
  Vd: 9.9 L/kg
Mus musculus [33]
  Activity: Active
Rattus norvegicus [34]
  Activity: Active
Mus musculus [35]
  Activity: Active
Rattus norvegicus [36]
  Activity: Active
[37]
  clearance: 1.9 L/h/kg
[38]
  Tmax: 3 h
[39]
  Tmax: 5 h
Mus musculus [40]
  Activity: Non-toxic
CYP2C19 [41]
  inhibition at 100 µM: 34%
[42]
  AUC(0-t) at 24 h: 15.1 µg·h/mL
Mus musculus [43]
  Activity: Toxic
Mus musculus [44]
  Activity: Toxic
CYP2C9 [45]
  inhibition at 100 µM: 36%
[46]
  Cmax: 0.383 µg/mL
Mus musculus [47]
  Activity: Non-toxic
